Consider 27 molecules from ChEMBL document CHEMBL1132482, “Discovery of a series of cyclohexylethylamine-containing protein farnesyltransferase inhibitors exhibiting potent cellular activity” (J Med Chem, 1999).

Experiment [1] is filed under the species Rattus norvegicus. Put plainly: Inhibitory activity against whole cell Ras prenylation. It is filed as functional. In short, it runs like this:
(§1)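 Compounds were generally tested once, with some tested at n = 2, 4 or 8. Enzyme values are IC50 and cellular values are EC50 (nM). Stated assay reliability is ±50% for the in vitro assay and ±50–100% for the cellular assay. A 3-fold difference is treated as significant.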

For experiment [2], the target named is Protein farnesyltransferase (Rattus norvegicus, UniProt Q02293+Q04631). Description: In vitro inhibitory activity against Farnesyltransferase (FTase). It is filed as protein-complex assay. In short, it runs like this: as §1
The species named for experiment [3] is Rattus norvegicus. Put plainly: Inhibitory activity against whole cell Ras prenylation at a concentration of 1000 nM. In kind it is functional.
Experiment [4] is filed under the species Rattus norvegicus. Description: Inhibitory activity against whole cell Ras prenylation at a concentration of 300 nM. It is filed as functional.
The species entered for experiment [5] is Rattus norvegicus. Put plainly: Inhibitory activity against whole cell Ras prenylation at a concentration of 50 nM. It is filed as functional.

In the case of `CSCC[C@H](NC(=O)c1ccc(CN[C@H](CO)CC2CCCCC2)cc1-c1ccccc1C)C(=O)O`, the EC50 in experiment [1] turned out to be 190 nM. In experiment [2], this molecule returned an IC50 of 0.16 nM.
`CSCC[C@H](NC(=O)c1ccc(CN[C@@H](CO)CC2CCCCC2)cc1-c1ccccc1C)C(=O)O` came in with an IC50 in experiment [2] of 12 nM.
For `CSCC[C@H](NC(=O)c1ccc(CN[C@H](CSC2CCCCC2)CC2CCCCC2)cc1-c1ccccc1C)C(=O)O`, the inhibition at 1 µM in experiment [3] came out at 80%. For the same molecule, inhibition in experiment [2] was half-maximal at 0.41 nM (IC50).
`CSCC[C@H](NC(=O)c1ccc(CN(C)CCC2CCCCC2)cc1-c1ccccc1C)C(=O)O` yielded an EC50 in experiment [1] of 12 nM. The half-inhibitory concentration (IC50) in experiment [2] was determined as 0.87 nM.
The molecule `CCSC[C@H](CC1CCCCC1)NCc1ccc(C(=O)N[C@@H](CCS(C)(=O)=O)C(=O)O)c(-c2ccccc2C)c1` registered an IC50 in experiment [2] of 1 nM. 0.3 µM produced 34% inhibition in experiment [4].
In experiment [1], `CSCC[C@H](NC(=O)c1ccc(CN(CCC2CCCCC2)C(=O)OC(C)(C)C)cc1-c1ccccc1C)C(=O)O` showed an EC50 of 160 nM. In addition, half-maximal inhibition in experiment [2] (IC50) required 0.17 nM.
`COC[C@H](CC1CCCCC1)NCc1ccc(C(=O)N[C@@H](CCSC)C(=O)O)c(-c2ccccc2C)c1`: half-maximal inhibition in experiment [2] (IC50) required 0.66 nM. Moreover, 0.3 µM produced 47% inhibition in experiment [4].
In experiment [3], `CSCC[C@H](NC(=O)c1ccc(CN[C@H](CSc2ccccc2C)CC2CCCCC2)cc1-c1ccccc1C)C(=O)O` registered an inhibition at 1 µM of 77%. The same molecule gave an IC50 in experiment [2] of 0.42 nM.
With `CSCC[C@H](NC(=O)c1ccc(CN[C@H](/C=C/CC(C)C)CC2CCCCC2)cc1-c1ccccc1C)C(=O)O`, inhibition in experiment [2] was half-maximal at 0.22 nM (IC50).
For the molecule `CCS(=O)(=O)C[C@H](CC1CCCCC1)NCc1ccc(C(=O)N[C@@H](CCSC)C(=O)O)c(-c2ccccc2C)c1`, the inhibition at 0.05 µM in experiment [5] was found to be 59%. In experiment [2], this molecule gave an IC50 of 0.14 nM.
Consider `CSCC[C@H](NC(=O)c1ccc(CN[C@H](CO)CC2CCCCC2)cc1-c1ccccc1)C(=O)O`, for which, in experiment [2], 8 nM corresponded to half-maximal inhibition (IC50).
In experiment [1], `CSCC[C@H](NC(=O)c1ccc(CN(CCC2CCCCC2)Cc2ccccc2)cc1-c1ccccc1C)C(=O)O` gave an EC50 of more than 1000 nM. Moreover, in experiment [2], the IC50 was 3.5 nM.
In the case of `CCSC[C@H](CC1CCCCC1)NCc1ccc(C(=O)N[C@@H](CCSC)C(=O)O)c(-c2ccccc2C)c1`, the EC50 in experiment [1] amounted to 4.4 nM. Besides, the IC50 in experiment [2] came to 0.2 nM.
As to `CCCC[C@H](CC1CCCCC1)NCc1ccc(C(=O)N[C@@H](CCSC)C(=O)O)c(-c2ccccc2C)c1`, the midpoint of the response in experiment [1], the EC50, lay at 4.3 nM. This molecule also yielded an IC50 in experiment [2] of 0.46 nM.
The like results for `CSCC[C@H](NC(=O)c1ccc(CN[C@H](C)CC2CCCCC2)cc1-c1ccccc1C)C(=O)O` were, in that order, more than 1000 nM and 0.7 nM.
For `CSCC[C@H](NC(=O)c1ccc(CN[C@H](CSc2ccccc2)CC2CCCCC2)cc1-c1ccccc1C)C(=O)O`, in experiment [1], the EC50 was 12 nM. Besides, the IC50 in experiment [2] was determined as 0.2 nM.
For `CSCC[C@H](NC(=O)c1ccc(CNCCC2CCCCC2)cc1-c1ccccc1C)C(=O)O`, in that order: 200 nM and 0.17 nM.
Take `CSCC[C@H](NC(=O)c1ccc(CNC(CC2CCCCC2)CC2CCCCC2)cc1-c1ccccc1C)C(=O)O`: the inhibition at 1 µM in experiment [3] was found to be 75%. Besides, the IC50 in experiment [2] was 0.25 nM.
As for `CSCC[C@H](NC(=O)c1ccc(CN[C@@H](CO)C2CCCCC2)cc1-c1ccccc1C)C(=O)O`, the concentration for half-maximal inhibition (IC50) in experiment [2] was 10 nM.
In turn, `CSCC[C@H](NC(=O)c1ccc(CN[C@H](CCCC(C)C)CC2CCCCC2)cc1-c1ccccc1C)C(=O)O` displayed an EC50 in experiment [1] of 52 nM. The same molecule yielded an IC50 in experiment [2] of 0.28 nM.
For the molecule `CSCC[C@H](NC(=O)c1ccc(CN[C@H](CO)C2CCCCC2)cc1-c1ccccc1C)C(=O)O`, the IC50 in experiment [2] turned out to be 4 nM.
Regarding `CSCC[C@H](NC(=O)c1ccc(CN(CCC2CCCCC2)C(C)=O)cc1-c1ccccc1C)C(=O)O`, in experiment [1], the 50% effective concentration (EC50) is more than 1000 nM. The same molecule displayed an IC50 in experiment [2] of 2.9 nM.
Molecule `CSCC[C@H](NC(=O)c1ccc(CN[C@H](CSC(C)(C)C)CC2CCCCC2)cc1-c1ccccc1C)C(=O)O` came in with an EC50 in experiment [1] of 2.8 nM. In experiment [2], this molecule showed an IC50 of 0.6 nM.
With `CSCC[C@H](NC(=O)c1ccc(CN[C@H](CO)Cc2ccccc2)cc1-c1ccccc1C)C(=O)O`, the IC50 in experiment [2] is 4.6 nM.
In the case of `CCS(=O)(=O)C[C@H](CC1CCCCC1)NCc1ccc(C(=O)N[C@@H](CCS(C)(=O)=O)C(=O)O)c(-c2ccccc2C)c1`, at 1 µM the inhibition in experiment [3] was 63%. Moreover, half-maximal inhibition in experiment [2] (IC50) was put at 1.2 nM.
In turn, `CC[C@H](CC1CCCCC1)NCc1ccc(C(=O)N[C@@H](CCSC)C(=O)O)c(-c2ccccc2C)c1` had an EC50 in experiment [1] of more than 1000 nM. The same molecule registered an IC50 in experiment [2] of 0.7 nM.
In experiment [1], `CSCC[C@H](NC(=O)c1ccc(CN(CCC2CCCCC2)C(=O)c2ccccc2)cc1-c1ccccc1C)C(=O)O` displayed an EC50 of more than 1000 nM. This molecule also came in with an IC50 in experiment [2] of 1.1 nM.
